The target of assay [1] is T1, Exopolyphosphatase PRUNE1 (Homo sapiens, UniProt Q86TP1).
T1 sequence (Q86TP1 whole entry): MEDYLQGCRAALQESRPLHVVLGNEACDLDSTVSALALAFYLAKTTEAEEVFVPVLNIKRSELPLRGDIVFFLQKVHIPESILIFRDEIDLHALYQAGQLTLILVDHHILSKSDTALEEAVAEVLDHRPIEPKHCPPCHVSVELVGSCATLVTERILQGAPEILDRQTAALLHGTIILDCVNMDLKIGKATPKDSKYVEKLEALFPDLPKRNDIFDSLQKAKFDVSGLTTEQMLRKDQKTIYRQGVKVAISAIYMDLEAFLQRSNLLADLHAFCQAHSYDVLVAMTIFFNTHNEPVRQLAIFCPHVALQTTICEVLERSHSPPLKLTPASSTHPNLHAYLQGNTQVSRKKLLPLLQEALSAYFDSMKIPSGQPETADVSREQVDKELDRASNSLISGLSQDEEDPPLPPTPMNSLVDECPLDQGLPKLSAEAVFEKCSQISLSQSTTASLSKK
Description: Inhibition of human prune assessed as reduction of cAMP-phosphodiesterase activity.

For assay [2], the species on record is Homo sapiens. In words: Inhibition of cell motility in human MDA-MB-231T cells expressing human-prune at 8 uM by 2D cell migration assay. In kind it is functional, cell-based.
A short description of assay [3]: Inhibition of cell proliferation of human MDA-MB-231T cells expressing human-prune assessed as cell index levels at 50 uM measured 24 hrs post dose by xCelligence system based real time cell analysis method (reference value: 1.777 cell index). In kind it is functional. An outline of the steps: (§1)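 Compound or DMSO added once when cell index reached 1.0–1.2 (50–60% confluence). CI read every 5 min for up to 54–56 h at 37 °C, 5% CO2, normalised to time of addition. Compounds at 50 µM (dose-response runs also 100 µM). Two independent experiments; Student's t test.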

For assay [4], the species on record is Homo sapiens. Description: Inhibition of cell proliferation of human MDA-MB-231T cells expressing human-prune assessed as cell index levels at 50 uM measured 5 hrs post dose by xCelligence system based real time cell analysis method. In kind it is functional. An outline of the steps:
as §1

For assay [5], the species on record is Homo sapiens. In words: Inhibition of cell proliferation of human MDA-MB-231T cells expressing human-prune assessed as cell index levels at 50 uM measured 9 to 54 hrs post dose by xCelligence system based real time cell analysis method. In kind it is functional. A digest of the protocol:
as §1

The target in assay [6] is T1, Exopolyphosphatase PRUNE1. Description: Inhibition of purified human prune assessed as reduction of cAMP-phosphodiesterase activity by SPA.
Assay [7] deals with T2, Exopolyphosphatase PRUNE1 (Homo sapiens) (UniProt Q86TP1).
T2 sequence (whole entry): T1 sequence (Q86TP1 whole entry)
Description: Inhibition of human prune expressed in human MDA-435-c100 cells at 1 uM assessed as reduction of cAMP-phosphodiesterase activity using whole cell protein extracts by SPA. In kind it is cell-based.

Activity calls are given as the source filed them. The calls are words filed in the database; no cut-off is given here.

In the case of `OCCN(CCO)c1nc(N2CCCCC2)c2nc(N(CCO)CCO)nc(N3CCCCC3)c2n1` [DIPYRIDAMOLE], the concentration for half-maximal inhibition (IC50) (commonly the concentration that inhibits the measured activity by half) in assay [1] is 780 nM. Also, the inhibition entry in the assay filed under Homo sapiens [2] and in the assay filed under Homo sapiens [5] was “Active” throughout. In addition, the Activity in assay [3] came to 1.472. Besides, in the assay filed under Homo sapiens [4], the inhibition result was “inactive”.
`COc1ccc(CNc2nc(N(CCO)CCO)nc3c(NCc4ccc(OC)cc4)nc(N(CCO)CCO)nc23)cc1`: the inhibition entry (in the assay listed under Homo sapiens [2]; in assay [7]) was “Active” in each case. Also, the Activity in assay [3] was 1.185. Further, the IC50 in assay [6] is 210 nM. Besides, in the assay listed under Homo sapiens [4], the inhibition entry is “inactive”.

These data come from ChEMBL document CHEMBL2086379, “Novel pyrimidopyrimidine derivatives for inhibition of cellular proliferation and motility induced by h-prune in breast cancer” (Eur J Med Chem, 2012).
